Experimental data: publication PMC3889630 (European Journal of Clinical Pharmacology, 2013)
“Also recorded” adds a separate entry of the source. Where two headings read alike, the source gives them in different places.

Assays:
[1] = assay type: in vivo, human
How it was run: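 Severe renal impairment group (CLcr <30 mL/min) and matched healthy group (>90 mL/min), n=8 each, took one fasted morning 50 mg tablet. Total DTG and DTG-glucuronide measured by validated LC-MS/MS after acetonitrile extraction. Non-compartmental parameters log-transformed and compared by ANCOVA (gender fixed; age, BMI covariates) as geometric LS mean ratio impaired/healthy with 90 % CI.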

[2] = Safety and tolerability after single 50 mg DTG dose; assay type: in vivo, human; conditions: both groups
How it was run: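 Open-label single-dose study in HIV-seronegative adults aged 18–70 y: 8 with severe renal impairment (24-h urine CLcr <30 mL/min) and 8 healthy (CLcr >90 mL/min), matched for gender, age (±5 y) and BMI (±25 %). Each took one 50 mg tablet in the morning, fasted, and stayed housed until the last PK sample. Clinical and laboratory safety checks throughout, plus follow-up 7–10 days post-dose.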

[3] = treatment-naïve subjects, SPRING-1; cited from earlier work
[4] = cited from earlier work
[5] = cited from earlier work; remark: listed apart in the source
[6] = assay type: in vitro ADME, human
[7] = co-administration with darunavir/ritonavir, Phase 1 study; cited from earlier work
HIV = conditions: stated in discussion, no reference given; cited from earlier work

SMILES | mean elimination half-life shorter in renal impairment compared to controls ([1]; 50 mg single oral dose) | correlation between creatinine clearance and DTG PK parameters ([1]; Pearson, p > 0.1) | Cmax ([1]; human, plasma, oral, 50 mg, Cmax, range of values, DTG, healthy subjects) | deaths or serious adverse events [2] | intensity of adverse events [2] | tolerability [2] | reduction in DTG exposure between the 50 mg and 10 mg once-daily doses [3] | share of DTG among drug-related components circulating in plasma [4] | renal elimination of unchanged drug ([4]; human) | bound to plasma proteins [5] | GLS mean unbound plasma DTG concentration lower in renal impaired subjects ([6]; 3-hour time point) | GLS mean unbound plasma DTG concentration lower in renal impaired subjects ([6]; 24-hour time point) | effect of renal impairment on DTG fraction unbound in plasma ([6]; severe renal impairment vs healthy) | reduction of DTG trough concentration by DRV/r [7] | antiviral activity (HIV) | t1/2 ratio of DTG-Gluc to DTG ([1]; both groups of subjects) | glucuronide exposure relative to parent DTG based on molar ratios ([1]; renally-impaired population)
C[C@@H]1CCO[C@H]2Cn3cc(C(=O)NCc4ccc(F)cc4F)c(=O)c(O)c3C(=O)N12 [DTG, Dolutegravir] | 18% | No significant correlation | 820 to 3200 ng/mL | No deaths or serious adverse events | mild (Grade 1) | well tolerated | 75% | > 97% | < 1 % of the dose | greater than 99% | 14% | 49% | did not affect; also recorded: similar | 38% | – | – | –
C[C@@H]1CCO[C@H]2Cn3cc(C(=O)NCc4ccc(F)cc4F)c(=O)c(O[C@@H]4O[C@H](C(=O)O)[C@@H](O)[C@H](O)[C@H]4O)c3C(=O)N12 [DTG-Gluc, DTG-glucuronide] | – | – | – | – | – | – | – | – | – | – | – | – | – | – | no antiviral activity | ~1 | < 10%
